Test results reported in article PMC8958665 (ACS infectious diseases, 2021).
In brackets after ≈: the same amount, converted by molar mass. Like-named read-outs stand apart in the source and are kept apart here.

Assays:
[1] = test system: A. baumannii 4106 (AB4106); assay: Broth microdilution colistin potentiation, AB4106; type: cell-based, Acinetobacter baumannii
[2] = test system: A. baumannii 4106 (AB4106); assay: Broth microdilution standalone MIC, AB4106; type: cell-based; settings: Acinetobacter baumannii, read-out: standalone MIC against AB4106
[3] = test system: K. pneumoniae B9 (KPB9); assay: Broth microdilution colistin potentiation, KPB9; type: cell-based, Klebsiella pneumoniae
[4] = test system: NF-κB; assay: NF-κB luciferase reporter assay in HEK293 recombinant cells; type: cell-based; settings: Homo sapiens, HEK293, read-out: Inhibition of NF-κB IC50
[5] = test system: K. pneumoniae B9 (KPB9); assay: Broth microdilution standalone MIC, KPB9; type: cell-based; settings: Klebsiella pneumoniae, read-out: standalone MIC against KPB9
[6] = test system: P. aeruginosa strains TRPA161 and TRPA162; assay: Colistin potentiation, colistin-resistant P. aeruginosa strains; type: cell-based, Pseudomonas aeruginosa; settings: no adjuvant
Outline: (§1)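 Broth microdilution in CAMHB: strains are grown 6 h and diluted to 5 × 10^5 CFU/mL. Test compound is added from DMSO stock, and colistin (from water stock) is serially diluted in the compound-dosed suspension. An undosed aliquot gives the colistin MIC alone. Plates are incubated stationary at 37 °C for 16 h and read at OD600. MIC is 90% growth inhibition versus untreated. Run in duplicate, repeated at least twice.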

[7] = test system: colistin-resistant A. baumannii strains; type: cell-based, Acinetobacter baumannii; settings: no adjuvant
[8] = test system: colistin-resistant K. pneumoniae strains; assay: Colistin potentiation, panel of colistin-resistant K. pneumoniae strains; type: cell-based, Klebsiella pneumoniae; settings: no adjuvant
Outline: as §1

[9] = test system: AB4106; assay: MIC in the presence of polymyxin B nonapeptide; type: cell-based, Acinetobacter baumannii; settings: 10 μg/mL

Q: What does the source list for `O=C(Nc1cc(C(F)(F)F)cc(C(F)(F)F)c1)c1cc(Cl)ccc1O` [IMD-0354 4, IMD-0354]?
A: AB4106 colistin MIC in the presence of compound ([1]; compound at 5 μM, AB4106): 2 µg/mL; AB4106 fold reduction of colistin MIC ([1]; compound at 5 μM, vs colistin alone (2048 μg/mL)): 1024 fold; MIC [2]: 50 µM (≈ 19.2 µg/mL); KPB9 colistin MIC in the presence of compound ([3]; compound at 5 μM, KPB9): 0.5 µg/mL; KPB9 fold reduction of colistin MIC ([3]; compound at 5 μM, vs colistin alone (512 μg/mL)): 1024 fold; IC50 [4]: 1070 ± 60 nM; MIC [5]: 50 µM (≈ 19.2 µg/mL)

Q: colistin was tested. Which “AB4106 MIC of colistin alone” value ([1]; no adjuvant) did it give?
A: 2048 µg/mL

Q: And the “KPB9 MIC of colistin alone” value ([3]; no adjuvant)?
A: 512 µg/mL

Q: And the “colistin MIC alone” value ([6]; strain TRPA 161)?
A: 1024 µg/mL

Q: And the “colistin MIC alone” value ([6]; strain TRPA 162)?
A: 1024 µg/mL

Q: What about the “colistin MIC alone” value ([7]; strain AB 1E4) of the same compound?
A: >512 µg/mL

Q: What about the “colistin MIC alone” value ([7]; strain AB 1F9) of the same compound?
A: >512 µg/mL

Q: What about the “colistin MIC alone” value ([7]; strain AB 1G2) of the same compound?
A: >512 µg/mL

Q: And the “colistin MIC alone” value ([7]; strain AB 2A8)?
A: >512 µg/mL

Q: And the “colistin MIC alone” value ([7]; strain AB 3941)?
A: 1024 µg/mL

Q: And the “colistin MIC alone” value ([7]; strain AB 4112)?
A: 2048 µg/mL

Q: And the “colistin MIC alone” value ([7]; strain AB 17978 mcr-1)?
A: 64 µg/mL

Q: And the “colistin MIC alone” value ([8]; strain KP C3)?
A: 128 µg/mL

Q: What about the “colistin MIC alone” value ([8]; strain KP E2) of the same compound?
A: 512 µg/mL

Q: What about the “colistin MIC alone” value ([8]; strain KP F3) of the same compound?
A: 128 µg/mL

Q: And the “colistin MIC alone” value ([8]; strain KP F9)?
A: 256 µg/mL

Q: What about the “colistin MIC alone” value ([8]; strain KP F2210291 mcr-1) of the same compound?
A: 16 µg/mL

Q: What about the “colistin MIC alone” value ([8]; strain KP H2) of the same compound?
A: 256 µg/mL

Q: What about the “colistin MIC alone” value ([8]; strain KP I2) of the same compound?
A: 512 µg/mL

Q: How did the “toxicity against AB4106” value [9] turn out when polymyxin B nonapeptide [PMBN] was run?
A: no toxicity
